Drawing on PubChem BioAssay, this text covers GFP response vs DMSO, GFP response relative to DMSO and GFP response, % of DMSO for eight molecules.

Calls of active or inactive are those of the source.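 Rule for the calls, unless noted: active = GFP response above 150% of the DMSO level; inconclusive = fewer than 70 events counted for a yeast strain; inactive = the rest.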

A short description of assay [1]: hit retest on RPL19A-GFP reporter strain – cell-based, S. cerevisiae, flow cytometry, cherry picks, mother/daughter gates, confirmation (AID 2270;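 active = GFP response below 50% of the DMSO control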). Particulars: 3 h, at 10 µM, stronger effect = lower value, 100 = same GFP as DMSO wells. (In general: Flow cytometry measures light scatter and fluorescence of single cells or particles in a stream.)
Assay [2] is described as follows: yeast TOR pathway reporter LAP4-GFP change – cell-based, cherry picks, flow cytometry, mother/daughter gates, confirmation (AID 2271;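 active = GFP response above 150% of the DMSO control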;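 note: ratio of sample to DMSO plate mean so 100% equals DMSO level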). As to conditions: S. cerevisiae LAP4-GFP strain, 3 h, at 10 µM, stronger effect = higher value, 100 means same as DMSO control. The essentials: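 Material: Alexa Fluor 633-labelled Saccharomyces cerevisiae GFP-fusion strain, single-plex | Amount: Yeast cells seeded at OD600 of 0.2 | Buffer or medium: SC growth medium | Schedule: 3 h exposure, 30 °C | Measured by: HT flow cytometry, GFP fluorescence channel | Evaluation: % GFP response vs DMSO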

Assay [3] in a line: TOR pathway reporter MEP2-GFP, retest of hits – S. cerevisiae, flow cytometry GFP, cherry picks, confirmation (AID 2272;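 active = GFP response above 150% of the DMSO control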;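 note: ratio of well signal to plate DMSO mean so 100% equals DMSO level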). As to conditions: S. cerevisiae MEP2-GFP strain, 3 h, at 10 µM, stronger effect = higher value.
A short description of assay [4]: yeast AGP1-GFP fluorescence change, single-dose – cell-based, flow cytometry, S. cerevisiae, cherry picks, confirmation (AID 2273).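 Note: median GFP channel fluorescence over the whole cell population gate.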 As to conditions: S. cerevisiae AGP1-GFP strain, 3 h, at 10 µM.
The nature of assay [5]: TOR pathway CIT2 reporter hit retest – S. cerevisiae, GFP fusion, cherry picks, mother/daughter gates, confirmation (AID 2274). As to conditions: S. cerevisiae CIT2-GFP strain, flow cytometry, 3 h, at 10 µM, stronger effect = higher value.
Setting [6] is: measured here: daughter cell gate.
Where [7] appears, read: measured here: mother cell gate.
The mark [8] stands for this setting: measured here: daughter cell gate response.
Where [9] appears, read: measured here: mother cell gate response.

For `O=c1c2ccccc2nc(-c2ccccc2)n1CCN1CCOCC1`, the GFP response vs DMSO is 101% (inactive) in assay [1], 102% in assay [1] (setting [6]), 101% in assay [1] (setting [7]) and 101% (inactive) in assay [3]. Moreover, the GFP response relative to DMSO in assay [2] is 97% (inactive); in assay [2] (setting [8]), 97.5%; in assay [2] (setting [9]), 98.4%. Further, the GFP response, % of DMSO in assay [4] was 106% (inactive); in assay [5] it was 98.8% (inactive); in assay [5] (setting [6]), 95.6%; in assay [5] (setting [7]), 96.8%.
In the case of `COc1ccccc1-c1nnc(NC(=O)c2ccc(S(=O)(=O)N(C)Cc3ccccc3)cc2)o1`, the GFP response vs DMSO is 100% (inactive) in assay [1], 98.8% in assay [1] (setting [6]), 100% in assay [1] (setting [7]) and 104% (inactive) in assay [3]. Also, the GFP response relative to DMSO was 95.3% (inactive) in assay [2], 95% in assay [2] (setting [8]) and 94.6% in assay [2] (setting [9]). Further, the GFP response, % of DMSO in assay [4] was 98.9% (inactive); in assay [5], 97.8% (inactive); in assay [5] (setting [6]), 98.3%; in assay [5] (setting [7]) it was 98%.
On to `COc1cccc(OCC(=O)N2CCCc3ccccc32)c1`, for which the GFP response vs DMSO is 97.8% (inactive) in assay [1], 97% in assay [1] (setting [6]), 97.1% in assay [1] (setting [7]) and 99.3% (inactive) in assay [3]. Also, the GFP response relative to DMSO was 101% (inactive) in assay [2], 105% in assay [2] (setting [8]) and 102% in assay [2] (setting [9]). Further, the GFP response, % of DMSO in assay [4] is 100% (inactive); in assay [5] it was 95.8% (inactive); in assay [5] (setting [6]) it was 97.6%; in assay [5] (setting [7]), 94.9%.
For the molecule `Cc1onc(-c2ccccc2)c1C(=O)NC(=S)NNC(=O)c1ccco1`, the GFP response vs DMSO is 101% (inactive) in assay [1], 101% in assay [1] (setting [6]), 102% in assay [1] (setting [7]) and 102% (inactive) in assay [3]. The GFP response relative to DMSO is 102% (inactive) in assay [2], 104% in assay [2] (setting [8]) and 103% in assay [2] (setting [9]). Also, the GFP response, % of DMSO in assay [4] is 98.1% (inactive); in assay [5] it was 104% (inactive); in assay [5] (setting [6]), 106%; in assay [5] (setting [7]), 99.7%.
As to `O=C(/C=C/c1cc(Br)ccc1O)c1ccco1`, the GFP response vs DMSO was 99.9% (inactive) in assay [1], 101% in assay [1] (setting [6]), 99% in assay [1] (setting [7]) and 122% (inactive) in assay [3]. Also, the GFP response relative to DMSO was 151% (active) in assay [2], 135% in assay [2] (setting [8]) and 153% in assay [2] (setting [9]). For the same molecule, the GFP response, % of DMSO was 100% (inactive) in assay [4], 95% (inactive) in assay [5], 98.3% in assay [5] (setting [6]) and 91% in assay [5] (setting [7]).
Regarding `Oc1ccc(-c2csc(-c3ccccc3)n2)cc1O`, the GFP response vs DMSO is 97% (inactive) in assay [1], 93.2% in assay [1] (setting [6]), 96.5% in assay [1] (setting [7]) and 101% (inactive) in assay [3]. Also, the GFP response relative to DMSO was 124% (inactive) in assay [2], 120% in assay [2] (setting [8]) and 129% in assay [2] (setting [9]). In addition, the GFP response, % of DMSO in assay [4] is 96% (inactive); in assay [5] it was 93.4% (inactive); in assay [5] (setting [6]), 93.7%; in assay [5] (setting [7]) it was 90.8%.
On to `CCOC(=O)C1=C(c2ccccc2)NC(=S)NC1c1cc([N+](=O)[O-])ccc1OC` (stereo not drawn), for which the GFP response vs DMSO in assay [1] was 94% (inactive); in assay [1] (setting [6]), 92.6%; in assay [1] (setting [7]), 96.4%; in assay [3], 96.2% (inactive). Also, the values for the GFP response relative to DMSO in assay [2], in assay [2] (setting [8]) and in assay [2] (setting [9]) were 97.9% (inactive), 97.6% and 97.2%, respectively. For the same molecule, the GFP response, % of DMSO in assay [4] was 95.2% (inactive); in assay [5], 99.7% (inactive); in assay [5] (setting [6]) it was 101%; in assay [5] (setting [7]) it was 99.7%.
For the molecule `CCOc1ccc(/C=C2\N=C(c3cccs3)OC2=O)cc1OC`, the GFP response vs DMSO in assay [1] was 95% (inactive); in assay [1] (setting [6]), 95.2%; in assay [1] (setting [7]), 93.9%; in assay [3], 101% (inactive). Besides, the figures for the GFP response relative to DMSO in assay [2], in assay [2] (setting [8]) and in assay [2] (setting [9]) were 98.2% (inactive), 97.5% and 99.4%, respectively. Further, the GFP response, % of DMSO in assay [4] is 94.5% (inactive); in assay [5], 97.3% (inactive); in assay [5] (setting [6]), 95.6%; in assay [5] (setting [7]), 98.1%.
